Assay results from ChEMBL document CHEMBL4359913, “Identification and characterization of benzo[d]oxazol-2(3H)-one derivatives as the first potent and selective small-molecule inhibitors of chromodomain protein CDYL” (Eur J Med Chem, 2019).
The source made the active and inactive calls. The calls are words filed in the database; no cut-off is given here.

Legend:
SH-SY5Y = assay: Effect on CDYL recruitment onto HOXA3 promoter site in human SH-SY5Y cells at 150 uM incubated for 24 hrs by ChIP-qPCR analysis; assay type: functional, cell-based
Summary of the method: (§1)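 About 1×10^7 SH-SY5Y cells given 150 µM compound or DMSO for 24 h, fixed in 1% formaldehyde for 10 min. Chromatin immunoprecipitated overnight-style (12 h, 4 °C) with CDYL or H3K27me3 antibody, captured on Protein A/G beads, washed, decrosslinked at 65 °C. Promoter DNA quantified by qPCR, mean ± S.E.M. of triplicate experiments, Student's t-test.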

[1] = molecular target: T1, Chromodomain Y-like protein (Homo sapiens) (UniProt Q9Y232); assay: Binding affinity to CDYL in human SH-SY5Y cells assessed as reduction in protein degradation incubated for 4 mins at 55 degC for 4 mins by CETSA; assay type: cell-based
T1 sequence (whole entry): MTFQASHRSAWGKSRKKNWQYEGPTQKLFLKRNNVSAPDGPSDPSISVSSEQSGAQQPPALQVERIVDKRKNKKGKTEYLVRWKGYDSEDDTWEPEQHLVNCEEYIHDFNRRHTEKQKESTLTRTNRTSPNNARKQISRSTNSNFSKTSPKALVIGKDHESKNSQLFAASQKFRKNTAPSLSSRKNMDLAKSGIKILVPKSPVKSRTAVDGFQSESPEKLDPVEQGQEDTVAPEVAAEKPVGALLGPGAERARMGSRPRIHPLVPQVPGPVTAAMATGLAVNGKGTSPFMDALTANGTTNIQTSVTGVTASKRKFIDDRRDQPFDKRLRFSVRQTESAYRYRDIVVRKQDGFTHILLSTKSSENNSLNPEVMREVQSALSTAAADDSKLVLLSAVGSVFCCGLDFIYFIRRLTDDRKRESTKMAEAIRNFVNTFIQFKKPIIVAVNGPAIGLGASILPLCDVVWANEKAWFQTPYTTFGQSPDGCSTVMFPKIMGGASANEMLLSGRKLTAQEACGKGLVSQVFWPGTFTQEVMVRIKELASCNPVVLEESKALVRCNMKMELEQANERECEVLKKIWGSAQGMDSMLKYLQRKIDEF
Summary of the method: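 Lysates of SH-SY5Y cells, freeze-thawed three times, incubated with compound at 0–500 µM at 55 °C for 4 min. Supernatant isolated by centrifugation and CDYL read by immunoblot with densitometry.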

[2] = molecular target: T2, Chromodomain Y-like protein (Mus musculus) (UniProt Q9WTK2); assay: Inhibition of CDYL in C57BL/6 mouse cortical neurons as increase in BDNF mRNA expression at 150 uM incubated for 24 hrs by RT-qPCR analysis
T2 sequence (whole entry): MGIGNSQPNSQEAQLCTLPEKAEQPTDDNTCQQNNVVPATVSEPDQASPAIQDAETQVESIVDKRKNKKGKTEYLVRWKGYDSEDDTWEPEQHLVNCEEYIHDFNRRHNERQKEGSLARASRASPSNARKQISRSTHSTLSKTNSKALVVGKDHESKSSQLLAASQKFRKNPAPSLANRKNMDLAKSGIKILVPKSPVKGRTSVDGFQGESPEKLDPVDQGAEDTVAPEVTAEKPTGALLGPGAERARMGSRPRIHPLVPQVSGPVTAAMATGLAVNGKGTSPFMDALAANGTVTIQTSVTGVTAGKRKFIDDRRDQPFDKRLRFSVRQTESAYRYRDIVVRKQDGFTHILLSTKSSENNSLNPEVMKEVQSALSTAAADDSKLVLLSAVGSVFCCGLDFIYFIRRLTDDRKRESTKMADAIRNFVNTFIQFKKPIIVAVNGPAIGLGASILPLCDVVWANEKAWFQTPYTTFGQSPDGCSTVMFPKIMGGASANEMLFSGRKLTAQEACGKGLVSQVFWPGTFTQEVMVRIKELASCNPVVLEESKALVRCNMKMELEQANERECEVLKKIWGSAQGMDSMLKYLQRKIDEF
Summary of the method: (§2)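 Mouse cortical or hippocampal neurons, dissociated with trypsin and kept in Neurobasal/B27, treated with 150 µM compound for 24 h. mRNA measured by SYBR green RT-qPCR with the 2^-ΔΔCt method, GAPDH as reference, relative to DMSO. Mean ± S.E.M. of triplicate experiments, Student's t-test.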

[3] = molecular target: T1, Chromodomain Y-like protein (Homo sapiens); assay: Inhibition of CDYL in human HEK293T cells assessed as increase in BDNF mRNA expression at 50 to 200 uM incubated for 24 hrs by RT-qPCR analysis; assay type: cell-based
Summary of the method: (§3)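 SH-SY5Y or HEK-293T cells grown in DMEM with 10% FBS and treated with compound for 24 h. mRNA quantified by SYBR green RT-qPCR after DNase treatment, 2^-ΔΔCt method with GAPDH as reference, relative to DMSO. Mean ± S.E.M. of triplicate experiments, Student's t-test.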

[4] = molecular target: T2, Chromodomain Y-like protein (Mus musculus); assay: Inhibition of CDYL in C57BL/6 mouse cortical neurons as increase in MYT1 mRNA expression at 150 uM incubated for 24 hrs by RT-qPCR analysis; summary of the method: as §2
[5] = molecular target: T3, Chromodomain Y-like protein (Homo sapiens, UniProt Q9Y232); assay: Binding affinity to recombinant human N-terminal GST-tagged CDYL (1 to 60 residues) expressed in Escherichia coli […] by SPR analysis
T3 sequence (Q9Y232 whole entry): T1 sequence (whole entry)
Summary of the method: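 GST-tagged chromodomain expressed in E. coli BL21 with 0.2 mM IPTG at 28 °C for 6 h. Purified on GSTrap, tag removed with PreScission protease. Amine-coupled to CM5 chip at pH 4.0–4.5 (5000–10000 RU). Compound run as a 1.5- or 2-fold series from 100 µM in PBSP with 5% DMSO, 25 °C, 30 µL/min, 60 s association and 60 s dissociation.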

[6] = molecular target: T1, Chromodomain Y-like protein (Homo sapiens); assay: Binding affinity to CDYL in human SH-SY5Y cells assessed as increase in protein thermal stability at 150 uM incubated for 10 mins at room temperature followed by exposure to 40 to 67 degC for 4 mins followed by cooling for 3 mins at room temperature by CETSA; assay type: cell-based
Summary of the method: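 SH-SY5Y cells freeze-thawed three times in liquid nitrogen, lysate diluted with PBS, given 150 µM compound or DMSO for 10 min at room temperature. Aliquots heated at 40–67 °C for 4 min, cooled 3 min, spun at 13,000 g for 10 min at 4 °C. CDYL in the supernatant read by SDS-PAGE and Western blot, bands quantified by densitometry.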

[7] = molecular target: T2, Chromodomain Y-like protein (Mus musculus); assay: Inhibition of CDYL in C57BL/6 mouse hippocampal neurons assessed as induction of dendritic branching at 150 uM incubated for 24 hrs by DAPI staining confocal microscopic method
Summary of the method: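 Mouse hippocampal or cortical neurons on poly-D-lysine given 150 µM compound or DMSO at DIV 5 for 24 h, then fixed in 4% PFA. Stained for MAP2 with DAPI nuclei and imaged by confocal microscopy. Dendrite crossings counted by Sholl analysis at 10 µm intervals. Mean ± S.E.M. of triplicates, Student's t-test.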

[8] = molecular target: T1, Chromodomain Y-like protein (Homo sapiens); assay: Inhibition of CDYL in human SH-SY5Y cells assessed as decrease in enrichment of H3K27me3 at BDNF promoter site at 150 uM incubated for 24 hrs by ChIP-qPCR analysis; assay type: cell-based; summary of the method: as §1
[9] = molecular target: T1, Chromodomain Y-like protein (Homo sapiens); assay: Inhibition of CDYL in human HEK293T cells assessed as increase in MYT1 mRNA expression at 50 to 200 uM incubated for 24 hrs by RT-qPCR analysis; assay type: cell-based; summary of the method: as §3

O=C(Cn1c(=O)oc2ccccc21)N1CCC(N2CCCC2)CC1
Activity (SH-SY5Y): inactive | inhibition [1]: Dose-dependent effect | Activity [2]: Active | Activity [3]: Active | Activity [4]: Active | Kd [5]: 500 nM | Activity [6]: Active | Activity [7]: Active | inhibition [8]: Active | Activity [9]: Active
